Legend:
[1] = molecular target: Proteasome Macropain subunit (Homo sapiens) (UniProt P49721); assay: Inhibition of catalytic activity of constitutive proteasome 20s subunit beta2 in human Raji cells incubated for 1 hr by BODIPY(FL)-LU-112 probe based competitive activity based protein profiling assay; format: cell-based
[2] = molecular target: Proteasome subunit beta type-8 (β5i, LMP7) (Homo sapiens) (UniProt P28062); assay: Inhibition of catalytic activity of immunoproteasome 20s subunit beta5 in human Raji cells incubated for 1 hr by BODIPY(TMR)-NC-005-VS probe based competitive activity based protein profiling assay
[3] = molecular target: T1, Proteasome Macropain subunit MB1 (Homo sapiens) (UniProt P28074); assay: (§1) Inhibition of catalytic activity of constitutive proteasome 20s subunit beta5 in human Raji cells incubated for 1 hr by BODIPY(TMR)-NC-005-VS probe based competitive activity based protein profiling assay; format: cell-based
T1 sequence (whole entry): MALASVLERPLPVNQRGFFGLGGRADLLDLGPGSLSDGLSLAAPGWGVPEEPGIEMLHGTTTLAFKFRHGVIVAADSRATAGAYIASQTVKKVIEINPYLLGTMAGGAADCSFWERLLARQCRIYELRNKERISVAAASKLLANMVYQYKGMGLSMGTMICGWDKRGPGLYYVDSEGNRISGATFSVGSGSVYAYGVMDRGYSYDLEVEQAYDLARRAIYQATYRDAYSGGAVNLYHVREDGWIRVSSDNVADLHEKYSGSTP

[4] = molecular target: T2, Proteasome Macropain subunit MB1 (Homo sapiens, UniProt P28074); assay: as §1; format: cell-based
T2 sequence (P28074 whole entry): T1 sequence (whole entry)

[5] = molecular target: T3, Proteasome component C5 (Homo sapiens) (UniProt P20618); assay: Inhibition of catalytic activity of constitutive proteasome 20s subunit beta1 in human Raji cells incubated for 1 hr by Cy5-NC-001 probe based competitive activity based protein profiling assay; format: cell-based
T3 sequence (whole entry): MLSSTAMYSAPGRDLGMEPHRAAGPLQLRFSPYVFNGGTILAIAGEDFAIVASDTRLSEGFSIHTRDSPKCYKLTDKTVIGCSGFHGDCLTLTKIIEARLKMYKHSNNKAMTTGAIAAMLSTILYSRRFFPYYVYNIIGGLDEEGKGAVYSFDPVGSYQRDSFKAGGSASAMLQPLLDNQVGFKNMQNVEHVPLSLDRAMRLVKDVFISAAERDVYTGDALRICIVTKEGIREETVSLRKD

[6] = molecular target: Proteasome subunit beta type-9 (β1i, LMP2) (Homo sapiens) (UniProt P28065); assay: Inhibition of catalytic activity of immunoproteasome 20s subunit beta1 in human Raji cells incubated for 1 hr by Cy5-NC-001 probe based competitive activity based protein profiling assay
[7] = molecular target: Proteasome subunit beta type-8 (β5i, LMP7) (Homo sapiens) (UniProt P28062); assay: Inhibition of catalytic activity of immunoproteasome 20s subunit beta5 in human Raji cells assessed as residual activity at 0.01 uM incubated for 1 hr by BODIPY(TMR)-NC-005-VS probe based competitive activity based protein profiling assay relative to control
[8] = molecular target: T1, Proteasome Macropain subunit MB1 (Homo sapiens); assay: Inhibition of catalytic activity of constitutive proteasome 20s subunit beta5 in human Raji cells assessed as residual activity at 0.01 uM incubated for 1 hr by BODIPY(TMR)-NC-005-VS probe based activity based protein profiling assay relative to control; format: cell-based
Procedure, shortened: (§2)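 Initial screen in Raji cell extracts. Inhibitor at 0.01, 0.1, 1.0 and 10.0 µM final for 1 h at 37 °C, then ABP cocktail 1 h. In-gel fluorescence of β5c/β5i bands normalized to mock-treated extract, giving residual activity. Run once. IC50s from this screen feed the β5i/β5c ratio.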

Homo sapiens = species: Homo sapiens; assay: Selectivity ratio of IC50 for immunoproteasome 20s subunit beta5 in human Raji cells to IC50 for constitutive proteasome 20s subunit beta5 in human Raji cells; format: cell-based; procedure, shortened: as §2

IC50 [4]	Activity [8]	Compound	Ratio IC50 (Homo sapiens)	other results
3 nM		CC(C)C[C@H](NC(=O)[C@H](Cc1ccccc1)NC(=O)[C@H](CCc1ccccc1)NC(=O)[C@H](Cc1ccccc1)N=[N+]=[N-])C(=O)[C@@]1(C)CO1		pIC50(app) [1]: 7.22; pIC50(app) [2]: 8.29; pIC50(app) [3]: 8.53; pIC50(app) [5]: < 4; pIC50(app) [6]: 6.79
< 10 nM	12%	CC(C)C[C@H](NC(=O)[C@H](Cc1ccccc1)NC(=O)[C@H](Cc1cccc2ccccc12)NC(=O)[C@H](Cc1ccccc1)N=[N+]=[N-])C(=O)[C@@]1(C)CO1		Activity [7]: 28%
< 10 nM		CC(C)C[C@H](NC(=O)[C@H](Cc1ccccc1)NC(=O)[C@H](CC1CCCCC1)NC(=O)[C@H](Cc1ccccc1)N=[N+]=[N-])C(=O)[C@@]1(C)CO1	> 5	
1230 nM		C[C@H](NC(=O)[C@H](Cc1ccccc1)NC(=O)[C@H](CC1CCC(C2CCCCC2)CC1)NC(=O)CN1CCOCC1)C(=O)[C@@]1(C)CO1 (some centres undefined)	> 8	
853 nM		COc1ccc(C[C@H](NC(=O)[C@H](CC23CC4CC(CC(C4)C2)C3)NC(=O)CN2CCOCC2)C(=O)N[C@@H](C)C(=O)[C@@]2(C)CO2)cc1	> 12	
		CC(C)C[C@H](NC(=O)[C@H](Cc1ccccc1)NC(=O)[C@H](Cc1ccccc1)NC(=O)[C@H](Cc1ccccc1)N=[N+]=[N-])C(=O)[C@@]1(C)CO1		pIC50(app) [1]: 7.18; pIC50(app) [5]: < 4; pIC50(app) [6]: 6.91
< 10 nM	9%	CC(C)C[C@H](NC(=O)[C@H](Cc1ccccc1)NC(=O)[C@H](Cc1ccc(-c2ccccc2)cc1)NC(=O)[C@H](Cc1ccccc1)N=[N+]=[N-])C(=O)[C@@]1(C)CO1		Activity [7]: 28%
< 10 nM	16%	CC(C)C[C@H](NC(=O)[C@H](Cc1ccccc1)NC(=O)[C@H](Cc1c[nH]c2ccccc12)NC(=O)[C@H](Cc1ccccc1)N=[N+]=[N-])C(=O)[C@@]1(C)CO1		Activity [7]: 49%
< 10 nM	24%	CC(C)C[C@H](NC(=O)[C@H](Cc1ccccc1)NC(=O)[C@H](CC1CC2CCC1C2)NC(=O)[C@H](Cc1ccccc1)N=[N+]=[N-])C(=O)[C@@]1(C)CO1 (some centres undefined)	> 3	
17 to 19 nM		CC(C)C[C@H](NC(=O)[C@H](Cc1ccccc1)NC(=O)[C@H](CC1CCC(C2CCCCC2)CC1)NC(=O)[C@H](Cc1ccccc1)N=[N+]=[N-])C(=O)[C@@]1(C)CO1 (some centres undefined)		pIC50(app) [2]: 6.36; pIC50(app) [3]: 7.77; pIC50(app) [5]: < 4; pIC50(app) [6]: < 4
710 nM		C[C@H](NC(=O)[C@H](Cc1ccccc1)NC(=O)[C@H](C[C@H]1CC[C@@H](C2CCCCC2)CC1)NC(=O)[C@H](Cc1ccccc1)N=[N+]=[N-])C(=O)[C@@]1(C)CO1		
< 10 nM	23%	COc1ccc(C[C@H](NC(=O)[C@H](Cc2ccc(-c3ccccc3)cc2)NC(=O)CN2CCOCC2)C(=O)N[C@@H](CC(C)C)C(=O)[C@@]2(C)CO2)cc1		Activity [7]: 44%
853 nM		COc1ccc(C[C@H](NC(=O)[C@H](CC23CC4CC(CC(C4)C2)C3)NC(=O)CN2CCOCC2)C(=O)N[C@@H](CC(C)C)C(=O)[C@@]2(C)CO2)cc1	1	
< 10 nM		C[C@H](NC(=O)[C@H](Cc1ccccc1)NC(=O)[C@H](Cc1ccc(-c2ccccc2)cc1)NC(=O)[C@H](Cc1ccccc1)N=[N+]=[N-])C(=O)[C@@]1(C)CO1	> 13	
< 10 nM	14%	CC(C)C[C@H](NC(=O)[C@H](Cc1ccccc1)NC(=O)[C@H](Cc1ccc2ccccc2c1)NC(=O)[C@H](Cc1ccccc1)N=[N+]=[N-])C(=O)[C@@]1(C)CO1		Activity [7]: 49%
< 10 nM	9%	COc1ccc(C[C@H](NC(=O)[C@H](Cc2ccc3ccccc3c2)NC(=O)CN2CCOCC2)C(=O)N[C@@H](CC(C)C)C(=O)[C@@]2(C)CO2)cc1		Activity [7]: 23%
20 to 74.7 nM		C[C@H](NC(=O)[C@H](Cc1ccccc1)NC(=O)[C@H](CC1CCC(C2CCCCC2)CC1)NC(=O)[C@H](Cc1ccccc1)N=[N+]=[N-])C(=O)[C@@]1(C)CO1 (some centres undefined)		pIC50(app) [2]: 4.78; pIC50(app) [3]: 7.13; pIC50(app) [5]: < 4; pIC50(app) [6]: < 4

IC50 [4]	Activity [8]	Compound	Ratio IC50 (Homo sapiens)	other results
< 10 nM	44%	CC(C)C[C@H](NC(=O)[C@H](Cc1ccccc1)NC(=O)[C@@H](NC(=O)[C@H](Cc1ccccc1)N=[N+]=[N-])c1ccccc1)C(=O)[C@@]1(C)CO1		Activity [7]: 56%
57 nM		C[C@H](NC(=O)[C@H](Cc1ccccc1)NC(=O)[C@H](CC1CCCCC1)NC(=O)[C@H](Cc1ccccc1)N=[N+]=[N-])C(=O)[C@@]1(C)CO1	> 175	
2 nM		CC(C)C[C@H](NC(=O)[C@H](Cc1ccccc1)NC(=O)[C@H](CC1CCC(C)CC1)NC(=O)[C@H](Cc1ccccc1)N=[N+]=[N-])C(=O)[C@@]1(C)CO1 (some centres undefined)		pIC50(app) [1]: 7.34; pIC50(app) [2]: 7.96; pIC50(app) [3]: 8.7; pIC50(app) [5]: < 4; pIC50(app) [6]: < 4
< 10 nM	40%	CC(C)C[C@H](NC(=O)[C@H](Cc1ccccc1)NC(=O)[C@H](CC1CCCC2CCCCC21)NC(=O)[C@H](Cc1ccccc1)N=[N+]=[N-])C(=O)[C@@]1(C)CO1 (some centres undefined)	> 1.5	
> 10000 nM		C[C@H](NC(=O)[C@H](Cc1ccccc1)NC(=O)[C@@H](NC(=O)[C@H](Cc1ccccc1)N=[N+]=[N-])[C@H](C)OC(C)(C)C)C(=O)[C@@]1(C)CO1		
119 nM		COc1ccc(C[C@H](NC(=O)[C@H](CC2CCCCC2)NC(=O)CN2CCOCC2)C(=O)N[C@@H](CC(C)C)C(=O)[C@@]2(C)CO2)cc1	2	
71 nM		C[C@H](NC(=O)[C@H](Cc1ccccc1)NC(=O)[C@H](C[C@H]1CC[C@@H](c2ccccc2)CC1)NC(=O)[C@H](Cc1ccccc1)N=[N+]=[N-])C(=O)[C@@]1(C)CO1	165	
< 10 nM	6%	Cc1ccc(C[C@H](NC(=O)[C@H](Cc2ccccc2)N=[N+]=[N-])C(=O)N[C@@H](Cc2ccccc2)C(=O)N[C@@H](CC(C)C)C(=O)[C@@]2(C)CO2)cc1		Activity [7]: 15%
36 nM		CC(C)C[C@H](NC(=O)[C@H](Cc1ccccc1)NC(=O)[C@H](CCC1CCCCC1)NC(=O)[C@H](Cc1ccccc1)N=[N+]=[N-])C(=O)[C@@]1(C)CO1	1	
3.8 nM		C[C@H](NC(=O)[C@H](Cc1ccccc1)NC(=O)[C@H](C[C@H]1CC[C@H](c2ccccc2)CC1)NC(=O)[C@H](Cc1ccccc1)N=[N+]=[N-])C(=O)[C@@]1(C)CO1	2250	
< 10 nM	30%	COc1ccc(C[C@H](NC(=O)[C@H](Cc2cccc3ccccc23)NC(=O)CN2CCOCC2)C(=O)N[C@@H](CC(C)C)C(=O)[C@@]2(C)CO2)cc1		Activity [7]: 36%
< 10 nM	36%	CC(C)C[C@H](NC(=O)[C@H](Cc1ccccc1)NC(=O)[C@H](CC1CCC2CCCCC2C1)NC(=O)[C@H](Cc1ccccc1)N=[N+]=[N-])C(=O)[C@@]1(C)CO1 (some centres undefined)	> 2.5	
33 nM		CC(C)C[C@H](NC(=O)[C@H](Cc1ccccc1)NC(=O)[C@@H](NC(=O)[C@H](Cc1ccccc1)N=[N+]=[N-])C1CCCCC1)C(=O)[C@@]1(C)CO1	2	
2.1 nM		COC1CCC(C[C@H](NC(=O)[C@H](Cc2ccccc2)N=[N+]=[N-])C(=O)N[C@@H](Cc2ccccc2)C(=O)N[C@@H](CC(C)C)C(=O)[C@@]2(C)CO2)CC1 (some centres undefined)		pIC50(app) [1]: 7.18; pIC50(app) [2]: 7.67; pIC50(app) [3]: 8.68; pIC50(app) [5]: < 4; pIC50(app) [6]: 6.05
18 nM		CC(C)C[C@H](NC(=O)[C@H](Cc1ccccc1)NC(=O)[C@H](CC(C)(C)C)NC(=O)[C@H](Cc1ccccc1)N=[N+]=[N-])C(=O)[C@@]1(C)CO1	4	
> 1000 nM		CC1=C(C(=O)N[C@H](C)C(=O)N[C@@H](Cc2c[nH]c3ccccc23)C(=O)N[C@@H](CC2CCCCC2)C(=O)[C@@]2(C)CO2)Cc2ccccc21		
